Values joined by “and” are separate entries in the source; they are usually repeats but may differ in a detail not shown here. Equal values may be shown once.
System: U2OS
Test: Multiplex assay against U2OS
Type: toxicity, cell-based
Details: human
Method in brief: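 With compound added, live cells were imaged on a CQ1 microscope at 37°C and 5% CO2; staining with Hoechst33342, BioTracker Green Microtubule Cytoskeleton Dye, MitoTracker Red and Annexin V Alexa Fluor 680 had been done at seeding. The CellPathfinder machine-learning gating scheme split cells into Hoechst high-intensity objects or normal cells, normal cells into healthy, pyknosed or fragmented nuclei, and pyknosed cells into mitotic or apoptotic. The tubulin, mitochondrial-mass and membrane-permeability phenotypes are per cents of healthy-nucleus cells.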

[1] = 12 h, 1 µM, compound concentration 1 uM
[2] = 12 h, 10 µM, compound concentration 10 uM
[3] = 24 h, 1 µM, compound concentration 1 uM
[4] = 24 h, 10 µM, compound concentration 10 uM
[5] = 48 h, 1 µM, compound concentration 1 uM
[6] = 48 h, 10 µM, compound concentration 10 uM

Compound: CSc1nc(NC2CCCC2)c([N+](=O)[O-])c(NC2CCCC2)n1 [GS-39783]
- Population Apoptotic (%) [1]: 82% and 80%
- Population Fragmented Nuclei (%) [1]: 25% and 18%
- Population Healthy Nuclei (%) [1]: 66% and 76%
- Population Hoechst High Intensity Objects (%) [1]: 2% and 3%
- Population Membrane Permeable-Phenotype (%) [1]: 4%
- Population Mitochondria Different-Phenotype (%) [1]: 3% and 0%
- Population Mitotic Cells (%) [1]: 17% and 20%
- Population Normal (%) [1]: 97% and 96%
- Population Pyknosed Nuclei (%) [1]: 8% and 5%
- Population Tubulin-Different-Phenotype (%) [1]: 1%
- Total Cell Count [1]: 209 and 96
- Population Apoptotic (%) [2]: 88% and 100%
- Population Fragmented Nuclei (%) [2]: 30% and 19%
- Population Healthy Nuclei (%) [2]: 63% and 75%
- Population Hoechst High Intensity Objects (%) [2]: 3% and 1%
- Population Membrane Permeable-Phenotype (%) [2]: 9%
- Population Mitochondria Different-Phenotype (%) [2]: 5% and 0%
- Population Mitotic Cells (%) [2]: 11% and 0%
- Population Normal (%) [2]: 96% and 98%
- Population Pyknosed Nuclei (%) [2]: 5% and 4%
- Population Tubulin-Different-Phenotype (%) [2]: 4% and 6%
- Total Cell Count [2]: 322 and 145
- Population Apoptotic (%) [3]: 87% and 84%
- Population Fragmented Nuclei (%) [3]: 22% and 20%
- Population Healthy Nuclei (%) [3]: 64% and 68%
- Population Hoechst High Intensity Objects (%) [3]: 2% and 1%
- Population Membrane Permeable-Phenotype (%) [3]: 2% and 1%
- Population Mitochondria Different-Phenotype (%) [3]: 1%
- Population Mitotic Cells (%) [3]: 12% and 15%
- Population Normal (%) [3]: 97% and 98%
- Population Pyknosed Nuclei (%) [3]: 12% and 11%
- Population Tubulin-Different-Phenotype (%) [3]: 1% and 0%
- Total Cell Count [3]: 269 and 119
- Population Apoptotic (%) [4]: 85% and 88%
- Population Fragmented Nuclei (%) [4]: 26% and 18%
- Population Healthy Nuclei (%) [4]: 66% and 75%
- Population Hoechst High Intensity Objects (%) [4]: 2% and 3%
- Population Membrane Permeable-Phenotype (%) [4]: 6% and 9%
- Population Mitochondria Different-Phenotype (%) [4]: 6% and 2%
- Population Mitotic Cells (%) [4]: 14% and 11%
- Population Normal (%) [4]: 97% and 96%
- Population Pyknosed Nuclei (%) [4]: 6% and 5%
- Population Tubulin-Different-Phenotype (%) [4]: 4% and 5%
- Total Cell Count [4]: 341 and 164
- Population Apoptotic (%) [5]: 88% and 92%
- Population Fragmented Nuclei (%) [5]: 18% and 21%
- Population Healthy Nuclei (%) [5]: 70% and 71%
- Population Hoechst High Intensity Objects (%) [5]: 1% and 0%
- Population Membrane Permeable-Phenotype (%) [5]: 3%
- Population Mitochondria Different-Phenotype (%) [5]: 1%
- Population Mitotic Cells (%) [5]: 11% and 7%
- Population Normal (%) [5]: 98% and 100%
- Population Pyknosed Nuclei (%) [5]: 11% and 7%
- Population Tubulin-Different-Phenotype (%) [5]: 1% and 3%
- Total Cell Count [5]: 382 and 185
- Population Apoptotic (%) [6]: 89% and 85%
- Population Fragmented Nuclei (%) [6]: 23% and 12%
- Population Healthy Nuclei (%) [6]: 67% and 81%
- Population Hoechst High Intensity Objects (%) [6]: 2% and 0%
- Population Membrane Permeable-Phenotype (%) [6]: 5% and 4%
- Population Mitochondria Different-Phenotype (%) [6]: 1% and 3%
- Population Mitotic Cells (%) [6]: 10% and 14%
- Population Normal (%) [6]: 97% and 99%
- Population Pyknosed Nuclei (%) [6]: 8% and 6%
- Population Tubulin-Different-Phenotype (%) [6]: 2% and 3%
- Total Cell Count [6]: 462 and 231

Compound: CC(C)c1noc(N2CCC(COc3ccc(-c4ccc(S(C)(=O)=O)cc4)nc3)CC2)n1 [GSK-1292263]
- Population Apoptotic (%) [1]: 72% and 100%
- Population Fragmented Nuclei (%) [1]: 27% and 16%
- Population Healthy Nuclei (%) [1]: 62% and 77%
- Population Hoechst High Intensity Objects (%) [1]: 2% and 1%
- Population Membrane Permeable-Phenotype (%) [1]: 3% and 4%
- Population Mitochondria Different-Phenotype (%) [1]: 2% and 0%
- Population Normal (%) [1]: 97% and 98%
- Population Pyknosed Nuclei (%) [1]: 10% and 5%
- Population Tubulin-Different-Phenotype (%) [1]: 0% and 2%
- Total Cell Count [1]: 177 and 114
- Population Apoptotic (%) [2]: 90% and 100%
- Population Fragmented Nuclei (%) [2]: 31% and 20%
- Population Healthy Nuclei (%) [2]: 60% and 73%
- Population Hoechst High Intensity Objects (%) [2]: 2% and 0%
- Population Membrane Permeable-Phenotype (%) [2]: 10%
- Population Mitochondria Different-Phenotype (%) [2]: 6% and 8%
- Population Mitotic Cells (%) [2]: 10% and 0%
- Population Normal (%) [2]: 97% and 100%
- Population Pyknosed Nuclei (%) [2]: 7% and 5%
- Population Tubulin-Different-Phenotype (%) [2]: 6%
- Total Cell Count [2]: 262 and 134
- Population Apoptotic (%) [3]: 63% and 66%
- Population Fragmented Nuclei (%) [3]: 32% and 15%
- Population Healthy Nuclei (%) [3]: 57% and 77%
- Population Hoechst High Intensity Objects (%) [3]: 1% and 0%
- Population Membrane Permeable-Phenotype (%) [3]: 5% and 2%
- Population Mitochondria Different-Phenotype (%) [3]: 2%
- Population Mitotic Cells (%) [3]: 36% and 33%
- Population Normal (%) [3]: 98% and 99%
- Population Pyknosed Nuclei (%) [3]: 9% and 6%
- Population Tubulin-Different-Phenotype (%) [3]: 3% and 1%
- Total Cell Count [3]: 236 and 145
- Population Apoptotic (%) [4]: 92% and 66%
- Population Fragmented Nuclei (%) [4]: 25% and 15%
- Population Healthy Nuclei (%) [4]: 65% and 75%
- Population Hoechst High Intensity Objects (%) [4]: 0% and 2%
- Population Membrane Permeable-Phenotype (%) [4]: 10% and 6%
- Population Mitochondria Different-Phenotype (%) [4]: 3% and 5%
- Population Normal (%) [4]: 99% and 97%
- Population Pyknosed Nuclei (%) [4]: 9% and 8%
- Population Tubulin-Different-Phenotype (%) [4]: 3% and 2%
- Total Cell Count [4]: 284 and 143
- Population Apoptotic (%) [5]: 77% and 90%
- Population Fragmented Nuclei (%) [5]: 23% and 15%
- Population Healthy Nuclei (%) [5]: 69% and 74%
- Population Hoechst High Intensity Objects (%) [5]: 2% and 1%
- Population Membrane Permeable-Phenotype (%) [5]: 3% and 6%
- Population Mitochondria Different-Phenotype (%) [5]: 3% and 2%
- Population Mitotic Cells (%) [5]: 22% and 10%
- Population Normal (%) [5]: 97% and 98%
- Population Pyknosed Nuclei (%) [5]: 6% and 10%
- Population Tubulin-Different-Phenotype (%) [5]: 2% and 1%
- Total Cell Count [5]: 339 and 201
- Population Apoptotic (%) [6]: 87% and 83%
- Population Fragmented Nuclei (%) [6]: 22% and 12%
- Population Healthy Nuclei (%) [6]: 68% and 77%
- Population Hoechst High Intensity Objects (%) [6]: 4% and 1%
- Population Membrane Permeable-Phenotype (%) [6]: 6% and 5%
- Population Mitochondria Different-Phenotype (%) [6]: 2% and 4%
- Population Mitotic Cells (%) [6]: 12% and 16%
- Population Normal (%) [6]: 95% and 98%
- Population Pyknosed Nuclei (%) [6]: 9%
- Population Tubulin-Different-Phenotype (%) [6]: 2% and 4%
- Total Cell Count [6]: 354 and 189

— ChEMBL document CHEMBL5724801, “EUbOPEN Chemogenomics Library - Multiplex” (2024)
